Test results from ChEMBL document CHEMBL1255409, “In vitro activity of ceftaroline against 623 diverse strains of anaerobic bacteria” (2010).
Values after ≈ are worked out from the molar mass of the structure shown.

How the values were obtained:
[1] = system: Clostridium paraputrificum; experiment: Antimicrobial activity against Clostridium paraputrificum under anaerobic conditions after 44 hrs by CLSI-M11-47 protocol based agar dilution method; format: functional
How it was run: (§1)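 Reference agar dilution per CLSI M11-A7 with plates made on test day. Clinical isolates were stored at −70°C in 20% skim milk, subcultured twice, and 48-h cell paste was suspended in brucella broth to 0.5 McFarland. About 10^5 CFU/spot was applied with a Steers replicator. Plates were incubated 44 h at 37°C anaerobically. MIC was the lowest concentration giving complete inhibition or marked growth reduction versus the drug-free control.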

[2] = system: Prevotella corporis; experiment: Antimicrobial activity against Prevotella corporis under anaerobic conditions after 44 hrs by CLSI-M11-47 protocol based agar dilution method; format: functional
How it was run: (§2)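 Clinical isolates were stored at −70°C in 20% skim milk and identified phenotypically or by partial 16S rRNA sequencing. Each strain was subcultured twice from frozen stock. Cell paste from 48-h cultures was suspended in brucella broth to a 0.5 McFarland standard. About 10^5 CFU per spot were applied by Steers replicator to agar dilution plates prepared on the day of testing. Plates were incubated 44 h at 37°C in an anaerobic chamber. MIC was taken as the lowest concentration giving complete inhibition or marked reduction of growth versus the drug-free control.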

[3] = system: Porphyromonas asaccharolytica; experiment: Antimicrobial activity against Porphyromonas asaccharolyticus under anaerobic conditions after 44 hrs by CLSI-M11-47 protocol based agar dilution method; format: functional; how it was run: as §2
[4] = system: Schaalia odontolytica; experiment: Antimicrobial activity against Actinomyces odontolyticus under anaerobic conditions after 44 hrs by CLSI-M11-47 protocol based agar dilution method; format: functional; how it was run: as §1
[5] = system: Enterocloster clostridioformis; experiment: Antimicrobial activity against Clostridium clostridioforme under anaerobic conditions after 44 hrs by CLSI-M11-47 protocol based agar dilution method; format: functional; how it was run: as §1
[6] = system: Parabacteroides merdae; experiment: Antimicrobial activity against Bacteroides merdae under anaerobic conditions after 44 hrs by CLSI-M11-47 protocol based agar dilution method; format: functional; how it was run: as §1
[7] = system: Bacteroides fragilis; experiment: Antimicrobial activity against Bacteroides fragilis under anaerobic conditions after 44 hrs by CLSI-M11-47 protocol based agar dilution method; format: functional; how it was run: as §1
[8] = system: Fusobacterium necrophorum; experiment: Antimicrobial activity against Fusobacterium necrophorum under anaerobic conditions after 44 hrs by CLSI-M11-47 protocol based agar dilution method; format: functional; how it was run: as §1
[9] = system: Clostridium baratii; experiment: Antimicrobial activity against Clostridium baratii under anaerobic conditions after 44 hrs by CLSI-M11-47 protocol based agar dilution method; format: functional
[10] = system: Gemella morbillorum; experiment: Antimicrobial activity against Gemella morbillorum under anaerobic conditions after 44 hrs by CLSI-M11-47 protocol based agar dilution method; format: functional; how it was run: as §2
[11] = system: Prevotella intermedia; experiment: Antimicrobial activity against Prevotella intermedia under anaerobic conditions after 44 hrs by CLSI-M11-47 protocol based agar dilution method; format: functional; how it was run: as §2
[12] = system: Actinomyces neuii subsp. anitratus; experiment: Antimicrobial activity against Actinomyces neuii subsp. anitratus under anaerobic conditions after 44 hrs by CLSI-M11-47 protocol based agar dilution method; format: functional, Winkia neuii subsp. anitrata; conditions: Winkia neuii; how it was run: as §1
[13] = system: Gemella sanguinis; experiment: Antimicrobial activity against Gemella sanguinis under anaerobic conditions after 44 hrs by CLSI-M11-47 protocol based agar dilution method; format: functional; how it was run: as §2
[14] = system: Prevotella oris; experiment: Antimicrobial activity against Prevotella oris under anaerobic conditions after 44 hrs by CLSI-M11-47 protocol based agar dilution method; format: functional; conditions: Segatella oris; how it was run: as §2
[15] = system: Bacteroides fragilis; experiment: Antimicrobial activity against Bacteroides fragilis spp. under anaerobic conditions after 44 hrs by CLSI-M11-47 protocol based agar dilution method; format: functional; how it was run: as §1
[16] = system: Peptostreptococcus stomatis; experiment: Antimicrobial activity against Peptostreptococcus stomatis under anaerobic conditions after 44 hrs by CLSI-M11-47 protocol based agar dilution method; format: functional; how it was run: as §2
[17] = system: Clostridium celerecrescens; experiment: Antimicrobial activity against Clostridium celerecrescens under anaerobic conditions after 44 hrs by CLSI-M11-47 protocol based agar dilution method; format: functional; conditions: Lacrimispora celerecrescens; how it was run: as §1
[18] = system: Clostridium subterminale; experiment: Antimicrobial activity against Clostridium subterminale under anaerobic conditions after 44 hrs by CLSI-M11-47 protocol based agar dilution method; format: functional; how it was run: as §1
[19] = system: Clostridium perfringens; experiment: Antimicrobial activity against Clostridium perfringens under anaerobic conditions after 44 hrs by CLSI-M11-47 protocol based agar dilution method; format: functional
[20] = system: Bacteroides ovatus; experiment: Antimicrobial activity against Bacteroides ovatus under anaerobic conditions after 44 hrs by CLSI-M11-47 protocol based agar dilution method; format: functional; how it was run: as §1
[21] = system: Clostridium butyricum; experiment: Antimicrobial activity against Clostridium butyricum under anaerobic conditions after 44 hrs by CLSI-M11-47 protocol based agar dilution method; format: functional
[22] = system: Prevotella disiens; experiment: Antimicrobial activity against Prevotella disiens under anaerobic conditions after 44 hrs by CLSI-M11-47 protocol based agar dilution method; format: functional; how it was run: as §2
[23] = system: Anaerococcus; experiment: Antimicrobial activity against Anaerococcus sp. under anaerobic conditions after 44 hrs by CLSI-M11-47 protocol based agar dilution method; format: functional; how it was run: as §1
[24] = system: Prevotella buccae; experiment: Antimicrobial activity against Prevotella buccae under anaerobic conditions after 44 hrs by CLSI-M11-47 protocol based agar dilution method; format: functional; conditions: Segatella buccae; how it was run: as §2
[25] = system: Anaerococcus lactolyticus; experiment: Antimicrobial activity against Anaerococcus lactolyticus under anaerobic conditions after 44 hrs by CLSI-M11-47 protocol based agar dilution method; format: functional; how it was run: as §1
[26] = system: Prevotella tannerae; experiment: Antimicrobial activity against Prevotella tannerae under anaerobic conditions after 44 hrs by CLSI-M11-47 protocol based agar dilution method; format: functional; conditions: Alloprevotella tannerae; how it was run: as §2
[27] = system: Parabacteroides distasonis; experiment: Antimicrobial activity against Bacteroides distasonis under anaerobic conditions after 44 hrs by CLSI-M11-47 protocol based agar dilution method; format: functional; how it was run: as §1
[28] = system: Anaerococcus tetradius; experiment: Antimicrobial activity against Anaerococcus tetradius under anaerobic conditions after 44 hrs by CLSI-M11-47 protocol based agar dilution method; format: functional; how it was run: as §1
[29] = system: Paeniclostridium sordellii; experiment: Antimicrobial activity against Clostridium sordellii under anaerobic conditions after 44 hrs by CLSI-M11-47 protocol based agar dilution method; format: functional; conditions: Paraclostridium sordellii; how it was run: as §1
[30] = system: Clostridium symbiosum; experiment: Antimicrobial activity against Clostridium symbiosum under anaerobic conditions after 44 hrs by CLSI-M11-47 protocol based agar dilution method; format: functional; how it was run: as §1
[31] = system: Lacrimispora sphenoides; experiment: Antimicrobial activity against Clostridium sphenoides under anaerobic conditions after 44 hrs by CLSI-M11-47 protocol based agar dilution method; format: functional; how it was run: as §1
[32] = system: Prevotella melaninogenica; experiment: Antimicrobial activity against Prevotella melaninogenica under anaerobic conditions after 44 hrs by CLSI-M11-47 protocol based agar dilution method; format: functional; how it was run: as §2

Compound `CO/N=C(\C(=O)N[C@@H]1C(=O)N2C(C(=O)O)=C(CSc3nc(=O)c(O)nn3C)CS[C@H]12)c1csc(N)n1` [CEFTRIAXONE] has an MIC50 [1] of 2 µg/mL (≈ 3.61 µM), an MIC90 [1] of 64 µg/mL (≈ 115 µM) and an MIC50 [2] of 1 µg/mL (≈ 1.8 µM). It also gave an MIC90 [2] of 8 µg/mL (≈ 14.4 µM), an MIC50 [3] of 0.06 µg/mL (≈ 0.108 µM) and an MIC90 [3] of 0.06 µg/mL (≈ 0.108 µM). For the same compound, the MIC50 [4] was 0.125 µg/mL (≈ 0.225 µM), the MIC90 [4] was 0.5 µg/mL (≈ 0.902 µM) and the MIC50 [5] was 4 µg/mL (≈ 7.21 µM). The MIC90 [5] was 32 µg/mL (≈ 57.7 µM), the MIC50 [6] was > 64 µg/mL and the MIC90 [6] was > 64 µg/mL. For the same compound, the MIC50 [7] was 32 µg/mL (≈ 57.7 µM), the MIC90 [7] was 64 µg/mL (≈ 115 µM) and the MIC50 [8] was 0.015 µg/mL (≈ 0.027 µM). The MIC90 [8] was 0.03 µg/mL (≈ 0.0541 µM), the MIC50 [9] was 2 µg/mL (≈ 3.61 µM) and the MIC90 [9] was 64 µg/mL (≈ 115 µM). It also gave an MIC50 [10] of 0.25 µg/mL (≈ 0.451 µM), an MIC90 [10] of 16 µg/mL (≈ 28.9 µM) and an MIC50 [11] of 1 µg/mL (≈ 1.8 µM). It also gave an MIC90 [11] of 16 µg/mL (≈ 28.9 µM), an MIC50 [12] of 0.125 µg/mL (≈ 0.225 µM) and an MIC90 [12] of 0.5 µg/mL (≈ 0.902 µM). It also gave an MIC50 [13] of 0.25 µg/mL (≈ 0.451 µM), an MIC90 [13] of 16 µg/mL (≈ 28.9 µM) and an MIC50 [14] of 1 µg/mL (≈ 1.8 µM). For the same compound, the MIC90 [14] was 8 µg/mL (≈ 14.4 µM), the MIC50 [15] was > 64 µg/mL and the MIC90 [15] was > 64 µg/mL. The MIC50 [16] was 2 µg/mL (≈ 3.61 µM), the MIC90 [16] was 8 µg/mL (≈ 14.4 µM) and the MIC50 [17] was 2 µg/mL (≈ 3.61 µM). For the same compound, the MIC90 [17] was 64 µg/mL (≈ 115 µM), the MIC50 [18] was 2 µg/mL (≈ 3.61 µM) and the MIC90 [18] was 64 µg/mL (≈ 115 µM). For the same compound, the MIC50 [19] was 0.5 µg/mL (≈ 0.902 µM), the MIC90 [19] was 2 µg/mL (≈ 3.61 µM) and the MIC50 [20] was > 64 µg/mL. For the same compound, the MIC90 [20] was > 64 µg/mL, the MIC50 [21] was 2 µg/mL (≈ 3.61 µM) and the MIC90 [21] was 64 µg/mL (≈ 115 µM). It also gave an MIC50 [22] of 1 µg/mL (≈ 1.8 µM), an MIC90 [22] of 8 µg/mL (≈ 14.4 µM) and an MIC50 [23] of 0.25 µg/mL (≈ 0.451 µM). For the same compound, the MIC90 [23] was 16 µg/mL (≈ 28.9 µM), the MIC50 [24] was 0.25 µg/mL (≈ 0.451 µM) and the MIC90 [24] was 64 µg/mL (≈ 115 µM). It also gave an MIC50 [25] of 0.25 µg/mL (≈ 0.451 µM), an MIC90 [25] of 16 µg/mL (≈ 28.9 µM) and an MIC50 [26] of 1 µg/mL (≈ 1.8 µM). The MIC90 [26] was 8 µg/mL (≈ 14.4 µM), the MIC50 [27] was > 64 µg/mL and the MIC90 [27] was > 64 µg/mL. For the same compound, the MIC50 [28] was 0.25 µg/mL (≈ 0.451 µM), the MIC90 [28] was 0.5 µg/mL (≈ 0.902 µM) and the MIC50 [29] was 2 µg/mL (≈ 3.61 µM). The MIC90 [29] was 64 µg/mL (≈ 115 µM), the MIC50 [30] was 2 µg/mL (≈ 3.61 µM) and the MIC90 [30] was 64 µg/mL (≈ 115 µM). It also gave an MIC50 [31] of 2 µg/mL (≈ 3.61 µM), an MIC90 [31] of 64 µg/mL (≈ 115 µM) and an MIC50 [32] of 2 µg/mL (≈ 3.61 µM). The MIC90 [32] was 32 µg/mL (≈ 57.7 µM).
